Test results as given in PMC12480952 (Nature Communications, 2025).

Test system: FLAG-tagged, full-length WT BCL-2
Assay: Streptavidin pull-down from HEK 293T lysate, FLAG-BCL-2 WT, anti-FLAG western
Assay type: binding, human
Details: biotinylated BAD SAHB 4.2 1 μM, 300 μg lysate, overnight 4 °C
Method in brief: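 HEK 293T cells (DMEM, 10% FBS, penicillin/streptomycin, 2 mM glutamine; mycoplasma-free) were transfected at 70% confluence with 3 μg of plasmid encoding N-FLAG full-length BCL-2 (aa 1–239) and lysed after 24 h in CHAPS buffer. Lysate (300 μg) took 1 μM biotinylated test peptide ± competitor (0.1, 1.0, 10 μM), overnight, 4 °C. Streptavidin agarose capture followed (2 h, room temperature), then PBS and 1% NP-40 washes, LDS elution and anti-FLAG western; three independent repeats.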

Structure (SMILES): CC1(C)CCC(CN2CCN(c3ccc(C(=O)NS(=O)(=O)c4ccc(NCC5CCOCC5)c([N+](=O)[O-])c4)c(Oc4cnc5[nH]ccc5c4)c3)CC2)=C(c2ccc(Cl)cc2)C1 [venetoclax]
- displacement of biotin-BAD SAHB 4.2 from FLAG-BCL-2 WT (venetoclax 1 μM): near complete dissociation
- displacement of biotin-BAD SAHB 4.2 from FLAG-BCL-2 WT (venetoclax 10 μM): complete dissociation
